From PubChem
A selection: hits, their analogues and other compounds. The true share with any hit is near 3.8%.
HSF1 inhib – HSF1 inhibition; NIH3T3-HGL HSE-luciferase, MG132-induced, luminescence 8 h; hits give low values; activity change, negative = inhibition, % at 7.5 µM (by protocol); 0.77% of 300,000 active; AID 2098;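 active = more than half of replicate wells show activity change below -50%, luminescence cut by over half; inconclusive = some wells, but at most half, below -50%; inactive = no replicate well below -50%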;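 note: luciferase reports HSF-1 transcriptional activity via heat shock element; 0% = median of DMSO wells and -100% = zero luminescence signal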
HSP90 inh – HSP90 refolding inhibition in rabbit reticulocyte lysate; inhibition, % at 5.6 µM; 0.91% of 290,000 active; luciferase refolding luminescence, 3 h;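 active = inhibition above the screen-wide mean plus 3 SD, computed separately per campaign, cut at about 16% in these data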;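 note: 0% = DMSO wells and 100% = 60 µM geldanamycin wells; inhibitors lower the luminescence because luciferase stays unfolded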
Lipid droplet – modulators of hepatic lipid droplet formation; AML12 mouse hepatocytes, oleate lipid droplets, BODIPY imaging; inhibition, % at 6.5 µM; 0.4% of 240,000 active;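 active = lipid droplet intensity inhibited by at least 50%, with more than 500 cells counted; inconclusive = wells with under 300 cells, treated as cytotoxic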
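Assay system: AML12 mouse liver cells | Compound dosing: One dose, 6.5 µM compound | Read-out basis: Droplet intensity reduction, % inhibition | Measured by: Fluorescence imaging, 20x objective, two fields per well | Schedule: Overnight treatment with compound plus oleate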
HSF-1 act – increases HSF-1 driven luciferase reporter signal; NIH3T3-HGL HSF-1 luciferase reporter, MG132, 8 h; 100% = twice DMSO control signal; activation, % at 9 µM; 1.7% of 300,000 active; AID 504408;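 active = mean replicate activation of at least 50% with a set share of replicates each reaching 50%; inconclusive = only one of those two conditions met; inactive = mean below 50% and too few replicates reaching it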;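 note: 0% = median of the neutral control wells and 100% = twice that signal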
HCV NS3 hel inh – blocks Hepatitis C virus NS3 helicase unwinding; NS3 helicase DNA unwinding, Cy5 molecular beacon fluorescence; inhibition, % at 10.9 µM; 0.56% of 290,000 active; AID 1800;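 active = inhibition above the mean of all tested compounds plus 3 SD, set per campaign, cut at about 35% in these data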;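 note: 0% = DMSO wells and 100% = thioflavine S control wells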
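Assay system: hepatitis C virus NS3 helicase domain fragment enzyme. Also added: annealed dual-labelled DNA beacon duplex, ATP-started. Timing: 1 h reaction at 25 °C, ATP-initiated. Technique: Cy5 fluorescence at 0 and 60 min, beacon hairpin quenching. Evaluation: % inhibition of unwinding. Replication: one well per compound.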
HSP90 confirm – HSP90 inhibition, confirmation assay; shares compounds with HSP90 inh; rabbit reticulocyte lysate, luciferase refolding luminescence, 3 h; inhibition, % at 5.9 µM; 64% of 2,300 active; AID 1846; in the data active = inhibition above about 18%;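 note: 0% = vehicle wells and 100% = reference inhibitor wells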
FLuc counter – firefly luciferase inhibition, HSP90 counter-screen; shares compounds with HSP90 inh; purified native firefly luciferase, luminescence; inhibition, % at 5.9 µM; 48% of 2,300 active; AID 1847;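 active = inhibition above the mean inhibition of all tested sample wells plus 3 SD, cut at about 10% in these data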;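 note: 0% = DMSO with luciferase and 100% = wells lacking luciferase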
Target sequence (P08659 whole entry, looked up): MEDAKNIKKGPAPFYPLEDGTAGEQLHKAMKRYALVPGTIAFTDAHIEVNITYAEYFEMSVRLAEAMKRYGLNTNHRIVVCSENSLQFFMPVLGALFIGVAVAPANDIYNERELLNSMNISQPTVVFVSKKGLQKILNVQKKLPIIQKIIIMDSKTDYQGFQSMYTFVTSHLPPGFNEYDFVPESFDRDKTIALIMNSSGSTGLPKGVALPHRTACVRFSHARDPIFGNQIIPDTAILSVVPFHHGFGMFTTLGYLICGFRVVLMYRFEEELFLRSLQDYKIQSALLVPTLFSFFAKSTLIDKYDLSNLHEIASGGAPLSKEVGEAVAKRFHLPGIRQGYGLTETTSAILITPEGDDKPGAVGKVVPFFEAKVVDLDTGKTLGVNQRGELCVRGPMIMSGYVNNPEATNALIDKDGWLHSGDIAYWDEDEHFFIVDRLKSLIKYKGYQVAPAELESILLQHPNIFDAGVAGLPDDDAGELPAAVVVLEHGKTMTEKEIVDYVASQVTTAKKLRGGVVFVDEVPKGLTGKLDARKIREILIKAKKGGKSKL
The depositor's hits bear a star; ? = inconclusive; . = no result given.

SMILES	HSF1 inhib	HSP90 inh	Lipid droplet	HSF-1 act	HCV NS3 hel inh	HSP90 confirm	FLuc counter
Cc1ccc2[nH]c(=O)c(COC(=O)C3CCCCC3)cc2c1	-8	44*	6	-10	-11	-1	-16
COCC(C)N=C1NN=C(c2cc(C)n(Cc3ccccc3Cl)c2C)CS1 (centres undefined)	-5	34*	1	-16	-6	65*	55*
CC(C)CNC(=O)C1Nc2ccc(OC(F)(F)F)cc2C2C=CCC12 (centres undefined)	12	.	.	40	.	.	.
COC(=O)c1ccc2nc(NC(=O)C3CC3)sc2c1	19	39*	-1	28	-3	57*	-20
O=C(O)c1cccc(-c2nnn(Cc3ccccc3)n2)c1	3	29*	-4	-12	0	35*	41*
N#C/C(=C/c1cc[nH]c1)C(N)=S	-10	-2	-29	-3	0	.	.
COc1ccc(N2CCN(C(=O)CCc3nnc4ccc(N5CCOCC5)nn34)CC2)cc1	2	-9	0	4	1	.	.
Cc1ccc(S(=O)(=O)N(OCc2ccccc2)C(C)C(=O)O)cc1 (centres undefined)	-3	.	.	5	.	.	.
Cc1nc(NC(=O)c2ccccc2)sc1-c1csc(Nc2ccc(Cl)cc2Cl)n1	-12	45*	.	3	-18	35*	-13
O=C1c2ccccc2C(=O)c2[nH]c(=O)[nH]c21	30	24*	.	42	4	19*	-10
CCn1c(=O)c2cc(C(=O)N(C)c3ccc(OC)cc3OC)sc2c2ccccc21	6	23*	-14	3	-13	8	-2
CCC(=O)c1ccc(OCC(=O)Nc2ccc(N3CCOCC3)cc2N2CCOCC2)cc1	-13	28*	0	-6	-3	-5	-10
Cc1ccccc1N=Nc1c(O)[nH]c2ccccc12	7	.	.	8	.	.	.
CCCSC1=C(C#N)C(c2ccccc2C)CC(=O)N1 (centres undefined)	12	-6	.	7	-7	.	.
COc1ccc2nc(NC(=O)c3ccco3)sc2c1	-11	41*	0	1	-6	58*	56*
Cc1ccc2c(CN(C)Cc3cccc(Cl)c3)cc(=O)oc2c1C	16	-8	-22	18	-15	.	.
CCN(CC)C(=O)CN(Cc1ccccc1)S(=O)(=O)c1ccc(F)cc1	-11	3	-7	-33	1	.	.
O=C(O)c1ccc(/C=C/C(=O)c2ccc3c(c2)OCCCO3)cc1	-12	51*	1	4	3	65*	-4
COc1ccc(-c2csc(NC3=NCCCCC3)n2)cc1	12	2	12	39	-29	.	.
CC1(C)CC(=O)C/C(=N/NC(=O)COc2ccc3ccccc3c2Br)C1	8	0	-2	8	-7	.	.
Cc1ccc(-c2nc3ccc(Cl)cc3n2OC(C)C(=O)O)cc1 (centres undefined)	9	62*	1	21	4	-5	-23
Cc1ccccc1N(C(=O)c1ccccn1)C(C(=O)NCc1ccccc1)c1cccnc1 (centres undefined)	-4	-4	-19	8	0	.	.
COC(=O)c1cccc(NC(=O)NC(=O)c2ccccc2Cl)c1	-12	29*	2	-23	0	71*	16*
Cc1ccccc1-c1cn(-c2ccccc2)c(=S)[nH]1	6	5	-2	25	-3	.	.
O=C(NC(=S)Nc1ccc2c(c1)OCCO2)c1ccco1	17	24*	-23	33	2	20*	3
SMILES	HSF1 inhib	HSP90 inh	Lipid droplet	HSF-1 act	HCV NS3 hel inh	HSP90 confirm	FLuc counter
COc1cc(/C=C/C(C)=O)cc(OC)c1OC	1	5	-4	11	-1	.	.
Cc1ccc(Cl)cc1Nc1nc(-c2sc(NC(=O)c3cccc(Cl)c3)nc2C)cs1	0	65*	.	21	-11	44*	-20
CCOc1ccc2c(c1)C(C)=CC(C)(C)N2S(=O)(=O)c1ccc(C)cc1	-14	30*	?	-23	-12	12	4
COc1ccc(N(CC(=O)NCc2ccc(F)cc2)C(=O)c2snc(C(N)=O)c2N)cc1OC	-7	-3	12	12	2	.	.
COc1ccc(OC(C)C(=O)Nc2cccc(OC)c2)cc1 (centres undefined)	-5	17*	2	6	-4	-8	-8
COc1cccc(CNC(=O)c2ccncc2)c1	-3	0	2	13	-3	.	.
COc1ccc2c(c1OC)C(=O)OC2Nc1nc(-c2ccc([N+](=O)[O-])cc2)cs1 (centres undefined)	15	0	.	10	-2	.	.
CC1CN(CCCCOc2ccc(Cl)c3ccccc23)CC(C)O1 (centres undefined)	22	-2	0	36	-63	.	.
COc1ccc(/C=N/n2c(-c3ccco3)nc3ccccc3c2=O)cc1	9	19*	-52	9	0	0	-6
CCOc1ccc(C(=O)Nc2cccc(C(=O)O)c2)cc1Cl	-47	88*	6	-45	4	88*	72*
Cc1cc(O)c(S(=O)(=O)c2ccccc2)c(C)c1NS(=O)(=O)c1ccccc1	4	18*	-3	0	-14	21*	-8
CCOC(=O)c1ccc2nc(NC(C)=O)sc2c1	10	-2	2	?	-4	.	.
O=C1c2cc(F)ccc2-n2c1nc1ccccc1c2=O	17	73*	-1	37	15	68*	-5
N/C(=N\OC(=O)c1cccc(Cl)c1)c1ccccn1	-8	34*	0	18	4	31*	76*
CCc1ccc(NC(=O)CSc2nncn2-c2cccnc2)cc1	12	-5	15	30	8	.	.
CN(CC(=O)Nc1ccccc1Br)C(=O)CCSc1ccc(F)cc1	0	.	.	4	.	.	.
Cc1cccc(-n2ncc3c(N4CCOCC4)ncnc32)c1	-40	54*	2	-50	-1	77*	68*
O=C(NCCc1ccc(Cl)cc1)c1ccc2ccccc2n1	10	-1	0	19	-6	.	.
CN(C)c1ccc(C(=O)Nc2nc3c(s2)CCCC3)cc1	-2	27*	-13	13	-8	59*	58*
COc1ccc(C(=O)Nc2ccc3ccccc3c2)cc1	-7	34*	-20	-3	-1	63*	53*
OCCNc1nc(-c2ccccc2)nc2c1oc1ccccc12	2	-4	-9	-4	2	.	.
Cc1cc(=O)n(-c2ccc(O)cc2)[nH]1	7	18*	.	16	5	-2	-4
CN(C)c1ccc(CNc2nc3ccccc3s2)cc1	-11	48*	-16	-14	-7	73*	57*
CCc1ccc(S(=O)(=O)/N=C2\C=C(Nc3cccc(C(=O)O)c3)C(=O)c3ccccc32)cc1	8	69*	15	14	-5	82*	-5
